The text below walks through data of ChEMBL document CHEMBL3244125, “In vivo inhibitors of Escherichia coli phenylalanyl-tRNA synthetase” (J Med Chem, 1979).

Assay [1] relates to Escherichia coli B. Nature of the assay: Ratio of IC50 for inhibition of Phe-tRNA synthetase in rel+ Escherichia coli B assessed as growth inhibition to Ki for inhibition of rel+ Escherichia coli B Phe-tRNA synthetase using L-[3H]-phenylalanine as substrate.
A short description of assay [2]: Inhibition of Phe-tRNA synthetase in rel+ Escherichia coli B assessed as growth inhibition. The gist of the method: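 E. coli B/r in exponential growth (A600 ≈ 0.3) in basal salts medium (0.2% glucose, phosphate, MgSO4, (NH4)2SO4) was diluted into medium with a range of inhibitor levels. It was incubated at 37 °C for about three generations, until controls reached A600 0.4–0.45. Growth was read at 600 nm as % of control turbidity, and IC50 was taken from % inhibition versus concentration plots.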

Assay [3] relates to Escherichia coli B. Put plainly: Inhibition of Phe-tRNA synthetase in rel+ Escherichia coli B assessed as growth inhibition at IC50 in presence of 2.5 mM L-Phe. The gist of the method:
(§1)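 Reversal assay in E. coli B/r. Exponential culture (A600 ≈ 0.3) in basal salts glucose minimal medium was diluted into medium holding the specified amino acid plus inhibitor, at 37 °C. Controls had no inhibitor. Growth was read turbidimetrically at 600 nm after about three generations, as % inhibition relative to control.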

A short description of assay [4]: Inhibition of rel+ Escherichia coli B Phe-tRNA synthetase using L-[3H]-phenylalanine as substrate by scintillation counting analysis.
The subject of assay [5] is Escherichia coli B. Nature of the assay: Inhibition of Phe-tRNA synthetase in rel+ Escherichia coli B assessed as half maximal rate of [32P]ppGpp formation at 70 uM measured every 1 min by scintillation counting analysis. The gist of the method: (§2)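 Exponential cultures in Tris-glucose minimal medium were labeled with carrier-free [32P]phosphate at least 30 min before inhibitor. Four to five 25 µL aliquots were taken at about 1-min intervals into ice-cold 2 M formic acid and held 30 min at 0 °C. Extracts were run on PEI-cellulose TLC in 1.5 M KH2PO4 pH 3.4. ppGpp spots were located by autoradiography and counted. Initial rate was taken as the linear increase over time.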

The test system of assay [6] is Escherichia coli B. Nature of the assay: Inhibition of Phe-tRNA synthetase in rel+ Escherichia coli B assessed as formation of [32P]ppGpp at 4.6 uM at 37 degC measured every 1 min by scintillation counting analysis in absence of casamino acid supplement in tris-glucose minimal media. The gist of the method: as §2
In assay [7] the test system is Escherichia coli B. Put plainly: Inhibition of rel+ Phe-tRNA synthetase in Escherichia coli B assessed as tRNA-Phe level at 4.6 uM at 37 degC after 30 mins in absence of casamino acid supplement in tris-glucose minimal media (reference value: 60%).
For assay [8], the target named is Isoleucine--tRNA ligase (Escherichia coli K-12) (UniProt P00956). Nature of the assay: Inhibition of Ile-tRNA synthetase in Escherichia coli NP29 assessed as tRNA-Ile level at 230 uM at 30 degC after 30 mins (reference value: 40%). The gist of the method:
(§3)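 Temperature-sensitive Val-tRNA synthetase strain NP29, grown at 30 °C in Tris-glucose minimal medium with 0.2% casamino acids. Inhibitor was added during log growth and the control was kept at 30 °C. After 30 min, cells were quenched with ice and NaN3 and disrupted. Aminoacyl-tRNA was measured by periodate oxidation (1 mM) or Tris-HCl pH 8.0 stripping, with purified synthetases.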

In assay [9] the test system is Escherichia coli B. Nature of the assay: Inhibition of Phe-tRNA synthetase in rel+ Escherichia coli B assessed as tRNA-Phe level at 23 uM at 37 degC after 30 mins in absence of casamino acid supplement in tris-glucose minimal media (reference value: 60%).
The subject of assay [10] is Escherichia coli B. Nature of the assay: Inhibition of Phe-tRNA synthetase in rel+ Escherichia coli B assessed as tRNA-Phe level at 230 uM at 37 degC after 30 mins in presence of casamino acid supplement in tris-glucose minimal media (reference value: 90%).
In assay [11] the test system is Escherichia coli B. Put plainly: Inhibition of Phe-tRNA synthetase in rel+ Escherichia coli B assessed as formation of [32P]ppGpp at 230 uM at 37 degC measured every 1 min by scintillation counting analysis in presence of casamino acid supplement in tris-glucose minimal media. The gist of the method:
as §2

For assay [12], the system named is Escherichia coli B. Put plainly: Inhibition of Phe-tRNA synthetase in rel+ Escherichia coli B assessed as growth inhibition at IC50 in presence of Val. The essentials:
as §1

For assay [13], the system named is Escherichia coli B. Nature of the assay: Inhibition of Phe-tRNA synthetase in rel+ Escherichia coli B assessed as growth inhibition at IC50 in presence of Ile. The essentials:
as §1

For assay [14], the target named is Isoleucine--tRNA ligase (Escherichia coli K-12) (UniProt P00956). Put plainly: Inhibition of Ile-tRNA synthetase in rel+ Escherichia coli B assessed as tRNA-Ile level at 23 uM at 37 degC after 30 mins in absence of casamino acid supplement in tris-glucose minimal media (reference value: 40%).
For assay [15], the system named is Escherichia coli. Put plainly: Inhibition of Phe-tRNA synthetase in Escherichia coli NP29 assessed as tRNA-Phe level at 230 uM at 30 degC after 30 mins (reference value: 70%). The gist of the method:
as §3

Assay [16] concerns Escherichia coli B. Nature of the assay: Inhibition of Phe-tRNA synthetase in rel+ Escherichia coli B assessed as growth inhibition at 92 uM. The gist of the method: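 E. coli B/r in log phase at 37 °C, with inhibitor added at a set time. Cell density was followed turbidimetrically at 600 nm alongside ppGpp and RNA synthesis measurements.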
The test system of assay [17] is Escherichia coli B. Nature of the assay: Inhibition of Phe-tRNA synthetase in rel+ Escherichia coli B assessed as tRNA-Phe level at 9.2 uM at 37 degC after 30 mins in absence of casamino acid supplement in tris-glucose minimal media (reference value: 60%).
For assay [18], the system named is Escherichia coli. Put plainly: Inhibition of Val-tRNA synthetase in Escherichia coli NP29 assessed as tRNA-val level at 230 uM at 30 degC after 30 mins (reference value: 30%). The essentials:
as §3

Assay [19] relates to Escherichia coli B. Nature of the assay: Inhibition of Phe-tRNA synthetase in rel+ Escherichia coli B assessed as growth inhibition at IC50 in presence of Tyr. The gist of the method:
as §1

Assay [20] deals with Escherichia coli. Put plainly: Inhibition of Phe-tRNA synthetase in Escherichia coli NP29 assessed as formation of [32P]ppGpp at 230 uM at 30 degC measured every 1 min by scintillation counting analysis. The essentials:
as §2

The subject of assay [21] is Escherichia coli B. Nature of the assay: Inhibition of Phe-tRNA synthetase in rel+ Escherichia coli B assessed as formation of [32P]ppGpp at 23 uM at 37 degC measured every 1 min by scintillation counting analysis in absence of casamino acid supplement in tris-glucose minimal media. The gist of the method: as §2
Assay [22] relates to Escherichia coli B. Nature of the assay: Inhibition of Phe-tRNA synthetase in rel+ Escherichia coli B assessed as tRNA-Phe level at 230 uM at 37 degC after 30 mins in absence of casamino acid supplement in tris-glucose minimal media (reference value: 60%).
Assay [23] has as its system Escherichia coli B. Nature of the assay: Inhibition of Phe-tRNA synthetase in rel+ Escherichia coli B assessed as growth inhibition at IC50 in presence of Ser. The gist of the method: as §1
In assay [24] the test system is Escherichia coli B. Nature of the assay: Inhibition of Phe-tRNA synthetase in rel+ Escherichia coli B assessed as formation of [32P]ppGpp at 9.2 uM at 37 degC measured every 1 min by scintillation counting analysis in absence of casamino acid supplement in tris-glucose minimal media. The essentials: as §2
Assay [25] has as its system Escherichia coli B. Put plainly: Inhibition of Phe-tRNA synthetase in rel+ Escherichia coli B assessed as growth inhibition at IC50 in presence of Pro. The gist of the method: as §1
Assay [26] has as its target Isoleucine--tRNA ligase (Escherichia coli K-12) (UniProt P00956). Put plainly: Inhibition of Ile-tRNA synthetase in rel+ Escherichia coli B assessed as tRNA-Ile level at 4.6 uM at 37 degC after 30 mins in absence of casamino acid supplement in tris-glucose minimal media (reference value: 40%).
The test system of assay [27] is Escherichia coli B. Nature of the assay: Inhibition of Val-tRNA synthetase in rel+ Escherichia coli B assessed as tRNA-val level at 230 uM at 37 degC after 30 mins in absence of casamino acid supplement in tris-glucose minimal media.
The test system of assay [28] is Escherichia coli B. Nature of the assay: Inhibition of Val-tRNA synthetase in rel+ Escherichia coli B assessed as tRNA-val level at 230 uM at 37 degC after 30 mins in presence of casamino acid supplement in tris-glucose minimal media (reference value: 100%).
The test system of assay [29] is Escherichia coli B. Nature of the assay: Inhibition of Phe-tRNA synthetase in rel+ Escherichia coli B assessed as formation of [32P]ppGpp at 92 uM measured every 1 min by scintillation counting analysis. The gist of the method:
as §2

For assay [30], the target named is Isoleucine--tRNA ligase (Escherichia coli K-12) (UniProt P00956). Put plainly: Inhibition of Ile-tRNA synthetase in rel+ Escherichia coli B assessed as tRNA-Ile level at 9.2 uM at 37 degC after 30 mins in absence of casamino acid supplement in tris-glucose minimal media (reference value: 40%).
A short description of assay [31]: Inhibition of Phe-tRNA synthetase in rel+ Escherichia coli B assessed as reduction of tRNA-Phe level after 30 mins.
The target in assay [32] is Isoleucine--tRNA ligase (Escherichia coli K-12) (UniProt P00956). Nature of the assay: Inhibition of Ile-tRNA synthetase in rel+ Escherichia coli B assessed as tRNA-Ile level at 230 uM at 37 degC after 30 mins in absence of casamino acid supplement in tris-glucose minimal media (reference value: 40%).
The test system of assay [33] is Escherichia coli B. Put plainly: Inhibition of Phe-tRNA synthetase in rel+ Escherichia coli B assessed as [3H]-RNA synthesis at 92 uM after 5 mins by scintillation counting analysis in presence of [5-3H]-Uracil. The gist of the method: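 E. coli B/r in exponential growth was labeled with [5-3H]uracil (75 Ci/mol). At intervals, 25 µL culture was put into 1 mL ice-cold trichloroacetic acid for 5 min at 0 °C. Samples were filtered on glass-fibre filters, washed with cold TCA then 95% ethanol, and counted by scintillation.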

For assay [34], the target named is Isoleucine--tRNA ligase (Escherichia coli K-12) (UniProt P00956). Nature of the assay: Inhibition of Ile-tRNA synthetase in rel+ Escherichia coli B assessed as tRNA-Ile level at 230 uM at 37 degC after 30 mins in presence of casamino acid supplement in tris-glucose minimal media (reference value: 50%).
The test system of assay [35] is Escherichia coli B. Put plainly: Inhibition of Phe-tRNA synthetase in rel+ Escherichia coli B assessed as formation of [32P]ppGpp at 230 uM at 37 degC measured every 1 min by scintillation counting analysis in absence of casamino acid supplement in tris-glucose minimal media. The essentials:
as §2

Molecules are shown by their SMILES. pIC50, pKi: −log10 of the molar value. Calls of active or inactive are those of the source. No cut-off for these calls is given here.

Chain of Isoleucine--tRNA ligase (Escherichia coli K-12) (P00956 whole entry): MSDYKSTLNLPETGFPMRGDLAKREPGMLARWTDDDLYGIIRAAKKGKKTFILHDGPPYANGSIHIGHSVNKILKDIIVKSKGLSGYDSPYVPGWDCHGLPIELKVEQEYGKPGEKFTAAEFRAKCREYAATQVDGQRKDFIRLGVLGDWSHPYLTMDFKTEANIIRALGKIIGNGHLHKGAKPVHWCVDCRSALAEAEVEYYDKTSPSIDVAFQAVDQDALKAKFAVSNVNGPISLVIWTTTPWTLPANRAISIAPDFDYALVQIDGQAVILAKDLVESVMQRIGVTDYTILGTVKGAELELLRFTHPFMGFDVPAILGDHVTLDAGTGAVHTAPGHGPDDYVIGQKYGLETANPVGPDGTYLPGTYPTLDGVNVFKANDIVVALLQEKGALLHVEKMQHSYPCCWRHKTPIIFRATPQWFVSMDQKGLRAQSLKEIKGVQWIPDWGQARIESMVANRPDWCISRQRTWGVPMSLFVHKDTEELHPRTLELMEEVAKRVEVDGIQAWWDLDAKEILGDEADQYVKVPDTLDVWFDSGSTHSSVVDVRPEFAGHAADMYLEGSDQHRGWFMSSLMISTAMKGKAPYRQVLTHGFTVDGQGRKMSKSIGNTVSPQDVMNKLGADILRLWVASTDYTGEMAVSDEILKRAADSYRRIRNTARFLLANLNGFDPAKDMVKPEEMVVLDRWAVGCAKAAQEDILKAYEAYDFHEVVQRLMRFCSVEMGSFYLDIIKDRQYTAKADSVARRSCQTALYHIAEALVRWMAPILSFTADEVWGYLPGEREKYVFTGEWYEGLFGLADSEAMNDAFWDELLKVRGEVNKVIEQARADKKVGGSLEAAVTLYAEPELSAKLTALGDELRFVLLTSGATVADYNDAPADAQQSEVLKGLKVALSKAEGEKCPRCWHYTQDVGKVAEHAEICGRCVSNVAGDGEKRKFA

One may read the pIC50 as the IC50 on a negative log10 scale, so that one unit is a factor of ten. Usually inhibition stands for the relative decrease from the control value, in per cent. In general, pKi refers to the negative decadic logarithm of the Ki, by convention in mol/L. On to `OC[C@@H](Cc1ccccc1)NCc1ccccc1`, for which the Ratio in the assay with Escherichia coli B [1] came out at 106. Moreover, the pIC50 in assay [2] is 4.09. The inhibition entry in the assay with Escherichia coli B [3] is “inactive”. In assay [4], this compound showed a negative logarithm of the Ki (pKi) of 6.11.
In the case of `NCCc1ccccc1` [PHENETHYLAMINE], the Ratio in the assay with Escherichia coli B [1] turned out to be 117. Further, in [2], the pIC50 was 1.96. In assay [4], this compound had a pKi of 4.03.
On to `C[C@@H](Cc1ccccc1)NCc1ccccc1`, for which the Ratio in the assay with Escherichia coli B [1] came to 105. Also, the pIC50 in assay [2] was 3.23. In addition, the inhibition result in the assay on Escherichia coli B [3] is “inactive”. Moreover, the pKi in assay [4] was 5.25.
With `C[C@H](Cc1ccccc1)NCc1ccccc1` [N-BENZYLAMPHETAMINE], the inhibition result in the assay with Escherichia coli B [5], with Escherichia coli B [6], with Escherichia coli B [11], with Escherichia coli B [12], in the assay on Escherichia coli B [13] and in the assay with Escherichia coli B [16] was “Active” throughout. For the same compound, the inhibition result with Escherichia coli B [19], with Escherichia coli [20], in the assay on Escherichia coli B [21], in the assay with Escherichia coli B [23], with Escherichia coli B [24] and with Escherichia coli B [25] was “Active” in each case. Also, the inhibition entry in the assay on Escherichia coli B [29], with Escherichia coli B [33] and in the assay with Escherichia coli B [35] was “Active” each time. Moreover, the inhibition with Escherichia coli B [7] came out at 45%; in assay [8], 45%; with Escherichia coli B [9], 20%; in the assay with Escherichia coli B [10], 15%; in assay [14], 45%; with Escherichia coli [15], 5%. The inhibition in the assay with Escherichia coli B [17] came to 35%; in the assay with Escherichia coli [18], 95%; in the assay on Escherichia coli B [22], 10%; in [26] it was 40%; in the assay on Escherichia coli B [27], 100%; with Escherichia coli B [28], 100%. The inhibition in assay [30] was 40%; in [32], 45%; in assay [34], 55%. Further, the Ratio with Escherichia coli B [1] is 107. Moreover, the pIC50 in [2] was 4.82; in assay [31] it was 4.89. In addition, the inhibition entry with Escherichia coli B [3] is “inactive”. For the same compound, in assay [4], the pKi is 6.85.
For `c1ccc(CCNCc2ccccc2)cc1`, the Ratio with Escherichia coli B [1] was 115. For the same compound, the negative-log IC50 (pIC50) in [2] was 4.11. Besides, in the assay on Escherichia coli B [3], the inhibition result is “inactive”. The negative logarithm of the Ki (pKi) in assay [4] was 6.17.
